Test results as given in ChEMBL document CHEMBL1123641, “Antiulcer agents. 2. Gastric antisecretory, cytoprotective, and metabolic properties of substituted imidazo[1,2-a]pyridines and analogues” (J Med Chem, 1987).

What was measured:
Type in all cases: functional
Canis familiaris [1] = experiment: Antisecretory activity in histamine stimulated dogs at 2 mg/kg dose administered intravenously; conditions: Canis lupus familiaris, route intravenous
How it was run: (§1)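 Adult mongrel dogs with surgically prepared Heidenhain pouches, acid secretion stimulated with histamine. Compound given intravenously (0.1-5 mg/kg range). Acid output reduction is expressed relative to the nondrug-treated control value in the same animal, each dog serving as its own control. Unless noted otherwise, one dog per compound. ED50 is the iv dose reducing acid output to 50% of control.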

Rattus norvegicus [2] = experiment: Antisecretory activity in pylorus ligated rats at a 40 mg/kg dose administered intraperitoneally; conditions: ip, route intraperitoneal
How it was run: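 Pylorus-ligated rats, six per compound and eight controls. Compound given intraperitoneally at 40 mg/kg at the time of ligation. Reduction in acid output measured over 4 h.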

Rattus norvegicus [3] = organism: Rattus norvegicus; experiment: Cytoprotective activity in rats against the ethyl alcohol stimulated ulcers measured as effective dose
How it was run: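 Rats were dosed orally at 1–30 mg/kg, 30 min before an oral challenge of absolute ethanol. Ethanol-induced gastric lesions were scored 1 h later, and an effective dose was estimated.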

Canis familiaris [4] = experiment: Antisecretory activity in histamine stimulated dogs following 5 mg/kg i.v. administration.; conditions: Canis lupus familiaris, route intravenous; how it was run: as §1
Canis familiaris [5] = experiment: Antisecretory activity in histamine stimulated dogs at 8 mg/kg dose administered orally; conditions: Canis lupus familiaris, route oral
How it was run: (§2)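 Heidenhain pouch mongrel dogs, histamine-stimulated acid secretion. Compound given orally at 2–8 mg/kg. Reduction in acid output is relative to the same animal's own nondrug control, since histamine response depends on pouch size. Usually a single dog per compound. Oral ED50 is the dose reducing acid output to 50% of control.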

Canis familiaris [6] = experiment: Antisecretory activity in histamine stimulated dogs at 4 mg/kg dose administered orally; conditions: Canis lupus familiaris, route oral; how it was run: as §2
Canis familiaris [7] = experiment: Antisecretory activity in histamine stimulated dogs at 2 mg/kg dose administered orally; conditions: Canis lupus familiaris, route oral; how it was run: as §2

Structure (SMILES) | inhibition in vivo at 2 mg/kg (Canis familiaris [1]) [%] | inhibition in vivo at 40 mg/kg (Rattus norvegicus [2]) [%] | ED50 (Rattus norvegicus [3]) [mg/kg] | inhibition in vivo at 5 mg/kg (Canis familiaris [4]) [%] | inhibition in vivo at 8 mg/kg (Canis familiaris [5]) [%] | inhibition in vivo at 4 mg/kg (Canis familiaris [6]) [%] | inhibition in vivo at 2 mg/kg (Canis familiaris [7]) [%]
Cc1nc2c(OCc3ccccc3)cccn2c1NC=O | 3 | 49 | 10 |  |  |  | 
CC(C)(C)c1nc2c(OCc3ccccc3)cccn2c1N |  | 0 | 15 | 2 | 0 |  | 
CCCc1nc2c(OCc3ccccc3)cccn2c1N | 45 | 31 |  |  | 0 |  | 
Cc1nc2c(OCc3ccccc3)cccn2c1CCN | 6 | 63 |  |  | 9 |  | 
Cc1ccn2c(N)c(C)nc2c1OCc1ccccc1 |  | 60 | 13.5 |  | 64 | 36 | 
Cc1nc2c(OCc3ccsc3)cccn2c1N | 82 | 52 | 8.4 |  | 88 | 86 | 29
Cc1ccn2c(C)c(C)nc2c1OCc1ccccc1 | 70 | 92 | 16 |  | 35 |  | 
CC(=O)Nc1c(C)nc2c(CCc3ccccc3)cccn12 |  | 40 | 12 | 3 | 16 |  | 
CCCN(CCC)c1c(C)nc2c(OCc3ccccc3)cccn12 |  | 60 | 8.4 | 0 |  |  | 
CC(C)c1nc2c(OCc3ccccc3)cccn2c1N | 24 | 0 | 2.7 |  | 0 |  | 
CNc1c(C)nc2c(OCc3ccccc3)cccn12 |  | 55 | 9.8 |  |  |  | 
Cc1nc2c(OCc3ccccc3)cccn2c1NC(C)C |  | 18 | 16 | 0 |  |  | 
Cc1cc(OCc2ccccc2)c2nc(C)c(N)n2c1 | 46 | 65 | 2.3 |  | 50 |  | 
CC(=O)Nc1c(C)nc2c(OCc3ccccc3)cccn12 | 24 | 93 | 4.6 |  | 44 |  | 
CCCNc1c(C)nc2c(OCc3ccccc3)cccn12 | 12 | 99 | 5.3 |  | 68 |  | 
Cc1nc2c(COc3ccccc3)cccn2c1N |  | 27 | 6.6 | 34 | 39 |  | 
Cc1nc2c(OCc3ccccc3)cccn2c1/N=C/N(C)C | 12 | 64 | 9.8 |  | 0 |  | 
Cc1nc2c(OCc3ccc(C(F)(F)F)cc3)cccn2c1N | 0 | 78 | 6.5 |  | 8 |  | 
CCCCc1nc2c(OCc3ccccc3)cccn2c1N | 45 | 26 | 7.5 |  | 0 |  | 
Cc1nc2c(CCc3ccccc3)nccn2c1N |  |  |  | 18 |  |  | 
Cc1nc2c(OCc3ccc(F)cc3)cccn2c1N | 95 | 95 | 4.8 |  | 93 | 60 | 55
CSc1c(C)nc2c(CCc3ccccc3)cccn12 |  | 28 | 8.5 | 0 |  |  | 

Structure (SMILES) | inhibition in vivo at 2 mg/kg (Canis familiaris [1]) [%] | inhibition in vivo at 40 mg/kg (Rattus norvegicus [2]) [%] | ED50 (Rattus norvegicus [3]) [mg/kg] | inhibition in vivo at 5 mg/kg (Canis familiaris [4]) [%] | inhibition in vivo at 8 mg/kg (Canis familiaris [5]) [%] | inhibition in vivo at 4 mg/kg (Canis familiaris [6]) [%] | inhibition in vivo at 2 mg/kg (Canis familiaris [7]) [%]
Cc1nc2cc(CCc3ccccc3)ccn2c1N | 17 | 50 | 5.2 |  | 0 |  | 
Cc1nc2c(OCc3ccccc3)cccn2c1NC(=O)OCc1ccccc1 | 82 | 8 |  |  |  | 17 | 
Cc1nc2c(NCc3ccccc3)cccn2c1N | 98 | 84 | 9.6 |  | 89 |  | 
COc1c(C)nc2c(OCc3ccccc3)cccn12 |  | 49 | 3.6 | 37 |  |  | 
Cc1nc2c(SCc3ccccc3)cccn2c1N | 0 | 0 | 5.7 |  | 11 |  | 
Cc1nc2c(OCc3ccccc3)ccc(C)n2c1C | 13 | 26 | 8 |  |  |  | 
Cc1nc2c(OCc3ccccc3)cccn2c1N(C)C | 85 | 76 | 2.8 |  | 72 |  | 
CCNc1c(C)nc2c(OCc3ccccc3)cccn12 | 32 | 95 | 3.5 | 70 | 68 |  | 
Cc1nc2c(OCc3ccccn3)cccn2c1N |  | 16 | 2.3 |  | 15 |  | 
Cc1nc2ccc(CCc3ccccc3)cn2c1N | 6 | 52 | 5.7 |  | 0 |  | 
Cc1cc(OCc2ccccc2)c2nc(C)c(C)n2c1 | 45 | 86 | 8.2 |  | 71 | 0 | 
Cc1nc2c(OCc3ccccc3)cccn2c1CN |  | 46 |  | 49 | 9 |  | 
CCNc1c(C)nc2c(OCc3ccccc3)nccn12 |  | 48 | 6 | 0 |  |  | 
Cc1nc2c(OCCc3ccccc3)cccn2c1N | 39 | 56 | 5.2 |  | 39 |  | 
Cc1nc2c(Oc3ccccc3)cccn2c1N | 40 | 34 | 5 |  | 19 |  | 
Cc1nc2c(CCc3ccccc3)cccn2c1O | 0 | 32 | 9.6 |  |  |  | 
COC(=O)Nc1c(C)nc2c(OCc3ccccc3)cccn12 |  | 0 |  |  |  |  | 
CNC(=O)Nc1c(C)nc2c(OCc3ccccc3)cccn12 |  | 22 | 3.5 | 27 |  |  | 
Cc1nc2n(c1CC#N)CCCC2OCc1ccccc1 (stereo unspecified) |  | 44 |  | 0 |  |  | 
Cc1nc2c(OCc3ccccc3)cccn2c1NCc1ccccc1 |  | 48 | 2.5 | 0 |  |  | 
CCNc1c(C)nc2c(CCc3ccccc3)cccn12 |  | 78 | 5.2 | 11 | 65 |  | 
Cc1nc2c(OCc3ccccc3)ccc(C)n2c1CC#N.Cl |  |  | 8 | 0 |  | 11 | 
